ChEMBL document CHEMBL1154770, “Betulinic acid derivatives as human immunodeficiency virus type 2 (HIV-2) inhibitors” (J Med Chem, 2009)
The source made the active and inactive calls. The rule behind the calls is not given here.

Tests used:
[1] = Antiviral activity against HIV2 KR X3 infected in human TZM-b1 cells assessed as reduction in luciferase activity after 2 days by luciferase reporter gene assay; assay type: functional, cell-based, Human immunodeficiency virus type 2 (isolate KR); conditions: Human immunodeficiency virus 2, X3, TZM-b1, 48 h
Method in brief: (§1)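 Single-round infection of TZM-bl cells with 200 TCID50 of virus in the presence of graded compound concentrations. After 2 days, the medium was removed and Bright Glo reagent was added to read luciferase luminescence (RLU). IC50 is the concentration giving 50% reduction of luciferase activity relative to virus control wells.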

[2] = Cytotoxicity against human TZM-b1 cells after 2 days; assay type: cell-based; conditions: read-out: TC50
[3] = test system: Human immunodeficiency virus 1; experiment: Antiviral activity against HIV1 NL4-3 infected in human TZM-b1 cells assessed as reduction in luciferase activity after 2 days by luciferase reporter gene assay; assay type: functional, cell-based; conditions: Human immunodeficiency virus 1, NL4-3, TZM-b1, 48 h; method in brief: as §1
[4] = Selectivity index, ratio of TC50 for human TZM-b1 cells to IC50 for HIV2 KR X3 infected in human TZM-b1 cells; assay type: toxicity, cell-based; conditions: TZM-b1 cells infected with HIV2 KR X3, read-out: Selectivity Index
Method in brief: (§2)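 TC50 from 2-day CytoTox-Glo viability assay of compound-treated TZM-bl cells, divided by IC50 from single-round TZM-bl infection (200 TCID50 HIV-1 NL4-3 or HIV-2 KR.X3, 2-day luciferase read, 50% RLU reduction versus virus control).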

[5] = Ratio of IC50 for HIV2 KR X3 infected in human TZM-b1 cells to IC50 for HIV1 NL4-3 infected in human TZM-b1 cells; assay type: functional
Method in brief: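 IC50s from single-round TZM-bl infection with 200 TCID50 HIV-1 NL4-3 or HIV-2 KR.X3, graded compound concentrations, 2-day luciferase (Bright Glo) read-out; IC50 = 50% RLU reduction versus virus control; ratio of HIV-2 to HIV-1 IC50.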

[6] = Selectivity index, ratio of TC50 for human TZM-b1 cells to IC50 for HIV1 NL4-3 infected in human TZM-b1 cells; assay type: toxicity, cell-based; conditions: TZM-b1 cells infected with HIV1 NL4-3, read-out: Selectivity Index; method in brief: as §2
[7] = test system: HIV-1 NL4-3 (human immunodeficiency virus 1); experiment: Antiviral activity against HIV1 NL4-3 infected in human TZM-b1 cells after 2 days by luciferase reporter gene assay; conditions: Human immunodeficiency virus 1, NL4-3, TZM-b1, 48 h
TZM-b1 [8] = experiment: Inhibition of HIV1 YU-2 gp120 V3 loop assessed as inhibition of HIV2 KR X3 replication in human TZM-b1 cells; assay type: cell-based; conditions: Human immunodeficiency virus type 1 (isolate YU2)
Method in brief: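 Single-round infection of TZM-bl cells with 200 TCID50 of HIV-2 KR.X3 chimera carrying the HIV-1 YU2 V3 loop (KR.X3-YU2/V3), in presence of graded compound concentrations. After 2 days medium removed, Bright Glo added, luciferase luminescence read; IC50 = concentration halving RLU versus virus-control wells.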

TZM-b1 [9] = experiment: Antiviral activity against HIV2 KR X3 infected in human TZM-b1 cells after 2 days by luciferase reporter gene assay; assay type: functional, cell-based; conditions: Human immunodeficiency virus type 2 (isolate KR); method in brief: as §1
TZM-b1 [10] = experiment: Antiviral activity against HIV2 KR X3 harboring V3 loop of HIV1 YU-2 infected in human TZM-b1 cells after 2 days by luciferase reporter gene assay; assay type: functional, cell-based; conditions: Human immunodeficiency virus type 2 (isolate KR); method in brief: as §1

| SMILES | IC50 [1] [µM] | CC50 at 48 h [2] [µM] | IC50 [3] [µM] | selectivity ratio [4] | other results |
| --- | --- | --- | --- | --- | --- |
| Cc1cn([C@H]2C[C@H](N=[N+]=[N-])[C@@H](CO)O2)c(=O)[nH]c1=O [ZIDOVUDINE] | 0.069 | – | – | – | – |
| C=C(C)[C@@H]1CC[C@]2(C(=O)NCCCCCCC(=O)O)CC[C@]3(C)[C@H](CC[C@@H]4[C@@]5(C)CC[C@H](O)C(C)(C)[C@@H]5CC[C@]43C)[C@@H]12 | 4.5 | 36.2 | 11.1 | – | – |
| C=C(C)[C@@H]1CC[C@]2(C(=O)NCCCCCCCC(=O)O)CC[C@]3(C)[C@H](CC[C@@H]4[C@@]5(C)CC[C@H](O)C(C)(C)[C@@H]5CC[C@]43C)[C@@H]12 | – | 34.2 | 0.84 | < 2 | – |
| C=C(C)[C@@H]1CC[C@]2(C(=O)NCCCCCCCC(=O)NC(CC(C)C)[C@H](O)CC(=O)O)CC[C@]3(C)[C@H](CC[C@@H]4[C@@]5(C)CC[C@H](O)C(C)(C)[C@@H]5CC[C@]43C)[C@@H]12 (single isomer, unassigned) | 2.9 | 33.2 | 0.042 | – | Ratio IC50 [5]: 70 |
| C=C(C)[C@@H]1CC[C@]2(C(=O)NCCCCCC(=O)N[C@@H](Cc3ccc(O)cc3)C(=O)O)CC[C@]3(C)[C@H](CC[C@@H]4[C@@]5(C)CC[C@H](O)C(C)(C)[C@@H]5CC[C@]43C)[C@@H]12 | 0.23 | 54.6 | – | – | selectivity ratio [6]: < 2 |
| C=C(C)[C@@H]1CC[C@]2(C(=O)NCCCCC(=O)O)CC[C@]3(C)[C@H](CC[C@@H]4[C@@]5(C)CC[C@H](O)C(C)(C)[C@@H]5CC[C@]43C)[C@@H]12 | 0.17 | > 72 | 32.8 | – | – |
| C=C(C)[C@@H]1CC[C@]2(C(=O)NCCCCCCC(=O)NCC(=O)O)CC[C@]3(C)[C@H](CC[C@@H]4[C@@]5(C)CC[C@H](O)C(C)(C)[C@@H]5CC[C@]43C)[C@@H]12 | 0.42 | > 63 | 4.1 | – | – |
| C=C(C)[C@@H]1CC[C@]2(C(=O)NCCCCCCNC(C)=O)CC[C@]3(C)[C@H](CC[C@@H]4[C@@]5(C)CC[C@H](O)C(C)(C)[C@@H]5CC[C@]43C)[C@@H]12 | – | 48.1 | 0.027 | < 2 | IC50 [7]: 0.027 µM |
| C=C(C)[C@@H]1CC[C@]2(C(=O)NCCCCCCCCNC(C)=O)CC[C@]3(C)[C@H](CC[C@@H]4[C@@]5(C)CC[C@H](O)C(C)(C)[C@@H]5CC[C@]43C)[C@@H]12 | – | > 64 | 0.14 | < 2 | – |
| C=C(C)[C@@H]1CC[C@]2(C(=O)NCCCCCNC(C)=O)CC[C@]3(C)[C@H](CC[C@@H]4[C@@]5(C)CC[C@H](O)C(C)(C)[C@@H]5CC[C@]43C)[C@@H]12 | – | 13.9 | – | < 2 | selectivity ratio [6]: < 2 |
| C=C(C)[C@@H]1CC[C@]2(C(=O)NCCCCCC(=O)N[C@@H](C)C(=O)O)CC[C@]3(C)[C@H](CC[C@@H]4[C@@]5(C)CC[C@H](O)C(C)(C)[C@@H]5CC[C@]43C)[C@@H]12 | 0.37 | > 63 | 48.9 | – | – |
| C=C(C)[C@@H]1CC[C@]2(C(=O)NCCCC(=O)NCC(=O)O)CC[C@]3(C)[C@H](CC[C@@H]4[C@@]5(C)CC[C@H](O)C(C)(C)[C@@H]5CC[C@]43C)[C@@H]12 | 3.7 | > 67 | – | – | selectivity ratio [6]: < 2 |
| C=C(C)[C@@H]1CC[C@]2(C(=O)NCCCCCC(=O)NCC(=O)O)CC[C@]3(C)[C@H](CC[C@@H]4[C@@]5(C)CC[C@H](O)C(C)(C)[C@@H]5CC[C@]43C)[C@@H]12 | 0.35 | > 64 | 34.7 | – | IC50 [7]: 0.35 µM; Activity (TZM-b1 [8]): Active; Activity (TZM-b1 [9]): Dose-dependent effect; Activity (TZM-b1 [10]): Dose-dependent effect |
| C=C(C)[C@@H]1CC[C@]2(C(=O)O)CC[C@]3(C)[C@H](CC[C@@H]4[C@@]5(C)CC[C@H](O)C(C)(C)[C@@H]5CC[C@]43C)[C@@H]12 [BETULINIC ACID] | – | > 80 | – | < 2 | selectivity ratio [6]: < 2 |
| C=C(C)[C@@H]1CC[C@]2(C(=O)NCCCCCC(=O)O)CC[C@]3(C)[C@H](CC[C@@H]4[C@@]5(C)CC[C@H](O)C(C)(C)[C@@H]5CC[C@]43C)[C@@H]12 | 0.15 | > 70 | 2 | – | – |
| C=C(C)[C@@H]1CC[C@]2(C(=O)O)CC[C@]3(C)[C@H](CC[C@@H]4[C@@]5(C)CC[C@H](OC(=O)CC(C)(C)C(=O)O)C(C)(C)[C@@H]5CC[C@]43C)[C@@H]12 [BEVIRIMAT] | – | > 30 | 0.13 | < 2 | – |
| C=C(C)[C@@H]1CC[C@]2(C(=O)NCCCCC(=O)NCC(=O)O)CC[C@]3(C)[C@H](CC[C@@H]4[C@@]5(C)CC[C@H](O)C(C)(C)[C@@H]5CC[C@]43C)[C@@H]12 | 2.6 | > 65 | – | – | selectivity ratio [6]: < 2 |
| C=C(C)[C@@H]1CC[C@]2(C(=O)NCCCCCCCC(=O)NCC(=O)O)CC[C@]3(C)[C@H](CC[C@@H]4[C@@]5(C)CC[C@H](O)C(C)(C)[C@@H]5CC[C@]43C)[C@@H]12 | 0.64 | 15.8 | 0.12 | – | – |
| C=C(C)[C@@H]1CC[C@]2(C(=O)NCCCCCCCNC(C)=O)CC[C@]3(C)[C@H](CC[C@@H]4[C@@]5(C)CC[C@H](O)C(C)(C)[C@@H]5CC[C@]43C)[C@@H]12 | – | > 66 | 0.038 | < 2 | IC50 [7]: 0.038 µM |
| C=C(C)[C@@H]1CC[C@]2(C(=O)NCCCCCCNC(=O)CC(=O)O)CC[C@]3(C)[C@H](CC[C@@H]4[C@@]5(C)CC[C@H](O)C(C)(C)[C@@H]5CC[C@]43C)[C@@H]12 | – | 34.6 | 0.44 | < 2 | – |
| C=C(C)[C@@H]1CC[C@]2(C(=O)NCCCCCC(=O)NCC(=O)NCC(=O)O)CC[C@]3(C)[C@H](CC[C@@H]4[C@@]5(C)CC[C@H](O)C(C)(C)[C@@H]5CC[C@]43C)[C@@H]12 | 1.7 | > 58 | > 58 | – | – |
| C=C(C)[C@@H]1CC[C@]2(C(=O)NCCCC(=O)O)CC[C@]3(C)[C@H](CC[C@@H]4[C@@]5(C)CC[C@H](O)C(C)(C)[C@@H]5CC[C@]43C)[C@@H]12 | 2.8 | 31.2 | – | – | selectivity ratio [6]: < 2 |
| C=C(C)[C@@H]1CC[C@]2(C(=O)NCCCCCC(=O)N3CCC[C@H]3C(=O)O)CC[C@]3(C)[C@H](CC[C@@H]4[C@@]5(C)CC[C@H](O)C(C)(C)[C@@H]5CC[C@]43C)[C@@H]12 | 0.63 | > 60 | 51.4 | – | – |
